Test results reported in ChEMBL document CHEMBL1144203, “Synthesis and antiviral evaluation of acyclic azanucleosides developed from sulfanilamide as a lead structure” (Bioorg Med Chem, 2008).
The source made the active and inactive calls. The calls are words filed in the database; no cut-off is given here.

Experiments:
[1] = Cytotoxicity against HEL cells assessed as alteration in cell morphology by MTS assay; type: cell-based; settings: human
Summary of the method: (§1)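 Uninfected host cells (HEL or HeLa) exposed to compounds […]. The minimal cytotoxic concentration (MCC) is the lowest concentration causing a microscopically detectable change in normal cell morphology. CC50 is the concentration giving a 50% fall in cell viability by the colorimetric formazan-based MTS assay.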

HeLa [2] = assay: Cytotoxicity against human HeLa cells assessed as alteration in cell morphology by MTS assay; type: functional; summary of the method: as §1
[3] = Cytotoxicity against MDCK cells assessed as alteration in cell morphology by MTS assay; type: cell-based, Canis lupus familiaris; settings: dog
Summary of the method: (§2)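 Uninfected host cells were exposed to compound and examined under the microscope. MCC was the minimal compound concentration causing a microscopically detectable change in normal cell morphology.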

[4] = Cytotoxicity against african green monkey Vero cells assessed as alteration in cell morphology by MTS assay; type: cell-based; settings: chlorocebus sabaeus; summary of the method: as §2
[5] = Cytotoxicity against MDCK cells assessed as decrease in cell viability by MTS assay; type: cell-based, Canis lupus familiaris; settings: dog
Summary of the method: (§3)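 Uninfected host cells were exposed to compound. CC50 was taken as the concentration giving a 50% fall in cell viability, measured by a colorimetric formazan-based MTS assay.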

[6] = system: Respiratory syncytial virus; assay: Antiviral activity against respiratory syncytial virus infected in HeLa cells assessed as inhibition of virus-induced cytopathic effect at 100 uM by MTS assay; type: functional, organism-based
Summary of the method: (§4)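 HeLa cells were infected with the virus, and compounds were tested up to 100 μM. EC50 is the concentration that halves virus-induced cytopathic effect, read by visual CPE scoring or by MTS formazan colorimetric viability measurement.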

Feline coronavirus = assay: Antiviral activity against feline coronavirus infected in CRFK cells assessed as inhibition of virus-induced cytopathic effect at 100 uM by MTS assay; type: functional, organism-based
Punta Toro virus [7] = assay: Antiviral activity against Punta Toro virus infected in Vero cells assessed as inhibition of virus-induced cytopathic effect at 100 uM by MTS assay; type: functional, organism-based
Summary of the method: (§5)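 Vero cell monolayers were infected with the virus in cell-based CPE assays. EC50 is the concentration giving 50% inhibition of virus-induced cytopathic effect, scored visually or by MTS formazan colorimetric cell-viability read-out. The highest concentration tested was 100 μM for most compounds and lower for a few.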

Sindbis virus = assay: Antiviral activity against Sindbis virus infected in Vero cells assessed as inhibition of virus-induced cytopathic effect at 100 uM by MTS assay; type: functional, organism-based; summary of the method: as §5
Human alphaherpesvirus 2 = assay: Antiviral activity against HSV2 virus infected in HEL cells assessed as inhibition of virus-induced cytopathic effect at 100 uM by MTS assay; type: functional, organism-based
Human respirovirus 3 = assay: Antiviral activity against Parainfluenza 3 virus infected in Vero cells assessed as inhibition of virus-induced cytopathic effect at 100 uM by MTS assay; type: functional, organism-based; summary of the method: as §5
HeLa [8] = assay: Cytotoxicity against human HeLa cells assessed as decrease in cell viability upto 100 uM by MTS assay; type: functional, cell-based
Summary of the method: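 Uninfected HeLa host cells were tested up to 100 μM. CC50 is the concentration causing a 50% drop in cell viability by colorimetric formazan-based MTS assay. Alternatively, MCC is the minimal concentration giving microscopically detectable alteration of normal cell morphology.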

HEL = assay: Cytotoxicity against HEL cells assessed as decrease in cell viability upto 100 uM by MTS assay; type: cell-based; settings: human
[9] = Cytotoxicity against CRFK cells assessed as decrease in cell viability by MTS assay; type: cell-based, Felis catus; settings: cat; summary of the method: as §3
Human alphaherpesvirus 1 = assay: Antiviral activity against HSV1 virus infected in HEL cells assessed as inhibition of virus-induced cytopathic effect at 100 uM by MTS assay; type: functional, organism-based
[10] = system: Mammalian orthoreovirus 1; assay: Antiviral activity against Reovirus1 infected in Vero cells assessed as inhibition of virus-induced cytopathic effect at 100 uM by MTS assay; type: functional, organism-based; summary of the method: as §5
Coxsackievirus B4 [11] = assay: Antiviral activity against Coxsackievirus B4 infected in HeLa cells assessed as inhibition of virus-induced cytopathic effect at 100 uM by MTS assay; type: functional, organism-based; summary of the method: as §4
Coxsackievirus B4 [12] = assay: Antiviral activity against Coxsackievirus B4 infected in Vero cells assessed as inhibition of virus-induced cytopathic effect at 100 uM by MTS assay; type: functional, organism-based; summary of the method: as §5
Felid alphaherpesvirus 1 = assay: Antiviral activity against feline herpes virus infected in CRFK cells assessed as inhibition of virus-induced cytopathic effect at 100 uM by MTS assay; type: functional, organism-based
MDCK = assay: Cytotoxicity against MDCK cells assessed as decrease in cell viability upto 100 uM by MTS assay; type: cell-based, Canis lupus familiaris; settings: dog
[13] = Cytotoxicity against CRFK cells assessed as decrease in cell viability upto 100 uM by MTS assay; type: cell-based, Felis catus; settings: cat
Punta Toro virus [14] = assay: Antiviral activity against Punta Toro virus infected in Vero cells assessed as inhibition of virus-induced cytopathic effect by MTS assay; type: functional, organism-based
Summary of the method: (§6)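 Vero cell monolayers infected with Coxsackie B4 virus or Punta Toro virus, with test compounds at up to 100 μM. EC50 is the concentration giving 50% inhibition of virus-induced cytopathic effect (CPE), scored visually or from cell viability by the colorimetric formazan-based MTS assay.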

Coxsackievirus B4 [15] = assay: Antiviral activity against Coxsackievirus B4 infected in Vero cells assessed as inhibition of virus-induced cytopathic effect by MTS assay; type: functional, organism-based; settings: Enterovirus B; summary of the method: as §6

SMILES | MCC [3] [µM] | CC50 [5] [µM] | Activity [6] | Activity (Feline coronavirus) | Activity (Punta Toro virus [7]) | Activity (Sindbis virus) | Activity (Human alphaherpesvirus 2) | Activity (Human respirovirus 3) | Activity (HeLa [8]) | Activity (HEL) | Activity (Human alphaherpesvirus 1) | Activity [10] | Activity (Coxsackievirus B4 [11]) | Activity (Coxsackievirus B4 [12]) | Activity (Felid alphaherpesvirus 1) | Activity (MDCK) | Activity [13] | also measured
NC(=O)c1ncn([C@@H]2O[C@H](CO)[C@@H](O)[C@H]2O)n1 [RIBAVIRIN] | 100 | > 100 |  |  |  |  |  |  |  |  |  |  |  |  |  |  |  | MCC [1]: > 250 µM; MCC (HeLa [2]): > 250 µM; MCC [4]: > 250 µM
CC(C)(C)C(=O)OCCN(Cn1cc(F)c(=O)[nH]c1=O)S(=O)(=O)c1ccc([N+](=O)[O-])cc1 | 20 | 69 | inactive | inactive | inactive | inactive | inactive | inactive | inactive | Not Active | inactive | inactive | inactive | inactive | inactive |  |  | CC50 [9]: 44 µM
CC(C)(C)C(=O)OCCN(Cn1ccc(=O)[nH]c1=O)S(=O)(=O)c1ccc([N+](=O)[O-])cc1 |  |  | inactive | inactive | inactive | inactive | inactive | inactive | inactive | Not Active | inactive | inactive | inactive | inactive | inactive | Not Active |  | CC50 [9]: 49 µM
CC(=O)Nc1ccc(S(=O)(=O)N(CCOC(=O)C(C)(C)C)Cn2ccc(=O)[nH]c2=O)cc1 |  |  | inactive | inactive | inactive | inactive | inactive | inactive | inactive | Not Active | inactive | inactive | inactive | inactive | inactive | Not Active | Not Active | MCC [4]: 40 µM
CCOC(=O)C1=C[C@@H](OC(CC)CC)[C@H](NC(C)=O)[C@@H](N)C1 [OSELTAMIVIR] | > 100 | > 100 |  |  |  |  |  |  |  |  |  |  |  |  |  |  |  | 
Cc1cn(CN(CCOC(=O)C(C)(C)C)S(=O)(=O)c2ccccc2[N+](=O)[O-])c(=O)[nH]c1=O |  |  | inactive | inactive |  | inactive | inactive | inactive | inactive | Not Active | inactive | inactive | inactive |  | inactive | Not Active | Not Active | EC50 (Punta Toro virus [14]): 100 µM; EC50 (Coxsackievirus B4 [15]): 100 µM
Nc1ncnc2c1ncn2C[C@H](O)CO [(S)-DHPA] |  |  |  |  |  |  |  |  |  |  |  |  |  |  |  |  |  | MCC (HeLa [2]): > 250 µM; MCC [4]: > 250 µM
Nc1nc2c(ncn2COCCO)c(=O)[nH]1 [ACYCLOVIR] |  |  |  |  |  |  |  |  |  |  |  |  |  |  |  |  |  | MCC [1]: > 250 µM
CC(N)C12CC3CC(CC(C3)C1)C2 (stereo not drawn) [RIMANTADINE] | > 100 | > 100 |  |  |  |  |  |  |  |  |  |  |  |  |  |  |  | 
NC12CC3CC(CC(C3)C1)C2 [AMANTADINE] | > 100 | > 100 |  |  |  |  |  |  |  |  |  |  |  |  |  |  |  | 
CC(C)(C)C(=O)OCCN(Cn1cc(F)c(=O)[nH]c1=O)S(=O)(=O)c1ccccc1[N+](=O)[O-] | 4 | > 100 | inactive | inactive | inactive | inactive | inactive | inactive | inactive | Not Active | inactive | inactive | inactive | inactive | inactive |  |  | CC50 [9]: 14 µM
CC(=O)Nc1ccc(S(=O)(=O)N(CCOC(=O)C(C)(C)C)Cn2cc(C)c(=O)[nH]c2=O)cc1 |  |  | inactive | inactive | inactive | inactive | inactive | inactive | inactive | Not Active | inactive | inactive | inactive | inactive | inactive | Not Active | Not Active | MCC [4]: 40 µM
O=c1[nH]c(=O)n([C@H]2C[C@H](O)[C@@H](CO)O2)cc1/C=C/Br [BRIVUDINE] |  |  |  |  |  |  |  |  |  |  |  |  |  |  |  |  |  | MCC [1]: > 250 µM; MCC (HeLa [2]): > 250 µM; MCC [4]: > 250 µM
Cc1cn(CN(CCO)S(=O)(=O)c2cccc(N)c2)c(=O)[nH]c1=O |  |  | inactive | inactive | inactive | inactive | inactive | inactive | inactive | Not Active | inactive | inactive | inactive | inactive | inactive | Not Active | Not Active | 
Cc1cn(CN(CCOC(=O)C(C)(C)C)S(=O)(=O)c2ccc(N)cc2)c(=O)[nH]c1=O |  |  | inactive | inactive | inactive | inactive | inactive | inactive | inactive | Not Active | inactive | inactive | inactive | inactive | inactive | Not Active | Not Active | 
Cc1cn(CN(CCOC(=O)C(C)(C)C)S(=O)(=O)c2ccc([N+](=O)[O-])cc2)c(=O)[nH]c1=O |  |  | inactive | inactive | inactive | inactive | inactive | inactive | inactive | Not Active | inactive | inactive | inactive | inactive | inactive | Not Active |  | CC50 [9]: 53 µM
Nc1nc(O)c2ncn(COC(CO)CO)c2n1 [GANCICLOVIR] |  |  |  |  |  |  |  |  |  |  |  |  |  |  |  |  |  | MCC [1]: > 100 µM; CC50 [9]: > 100 µM
Cc1cn(CN(CCOC(=O)C(C)(C)C)S(=O)(=O)c2cccc(N)c2)c(=O)[nH]c1=O |  |  | inactive | inactive | inactive | inactive | inactive | inactive | inactive | Not Active | inactive | inactive | inactive | inactive | inactive | Not Active | Not Active | 
